From ChEMBL document CHEMBL1149694, “5-(3-Cyclopentyl-2-thioxo-2,3-dihydro-1H-benzimidazol-5-yl)-1-methyl-1H-pyrrole-2-carbonitrile: A novel, highly potent, selective, and orally active non-steroidal progesterone receptor agonist” (Bioorg Med Chem, 2007)
Activity calls are given as the source filed them. The rule behind the calls is not given here.

Assays:
Progesterone receptor [1] = target: T1, Progesterone receptor (Homo sapiens, UniProt P06401); assay: (§1) Agonist activity at progesterone receptor expressed in T47D cells by alkaline phosphatase assay; format: functional, cell-based
T1 sequence (P06401 whole entry): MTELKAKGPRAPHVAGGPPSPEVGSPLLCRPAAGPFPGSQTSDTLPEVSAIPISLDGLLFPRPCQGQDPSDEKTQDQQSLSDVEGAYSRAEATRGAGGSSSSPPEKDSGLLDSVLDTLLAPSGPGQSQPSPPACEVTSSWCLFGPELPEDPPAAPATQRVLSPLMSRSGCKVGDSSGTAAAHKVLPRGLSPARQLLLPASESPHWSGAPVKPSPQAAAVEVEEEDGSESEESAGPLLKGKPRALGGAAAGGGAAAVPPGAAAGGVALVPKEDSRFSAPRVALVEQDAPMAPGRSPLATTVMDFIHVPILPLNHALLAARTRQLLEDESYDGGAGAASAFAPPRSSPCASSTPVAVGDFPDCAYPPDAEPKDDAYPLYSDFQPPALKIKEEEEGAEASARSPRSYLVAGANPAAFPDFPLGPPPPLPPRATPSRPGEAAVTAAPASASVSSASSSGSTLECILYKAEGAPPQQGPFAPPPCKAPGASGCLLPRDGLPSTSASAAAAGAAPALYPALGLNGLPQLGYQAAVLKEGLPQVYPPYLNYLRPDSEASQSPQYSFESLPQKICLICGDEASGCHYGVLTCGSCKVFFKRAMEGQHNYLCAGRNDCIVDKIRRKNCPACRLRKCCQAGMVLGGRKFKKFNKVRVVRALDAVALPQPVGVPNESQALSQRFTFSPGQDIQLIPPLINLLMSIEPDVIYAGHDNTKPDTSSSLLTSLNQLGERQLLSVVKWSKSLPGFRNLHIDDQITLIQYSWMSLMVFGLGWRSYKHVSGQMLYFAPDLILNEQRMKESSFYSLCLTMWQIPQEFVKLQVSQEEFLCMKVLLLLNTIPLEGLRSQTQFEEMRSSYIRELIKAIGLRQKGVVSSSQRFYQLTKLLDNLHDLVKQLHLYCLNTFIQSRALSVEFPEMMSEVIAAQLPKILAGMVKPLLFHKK
How it was run: (§2)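 Human T47D breast carcinoma cells; alkaline phosphatase activity measured. EC50 is the concentration giving 50% effect; efficacy shown in parentheses. Average of at least duplicate determinations.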

Progesterone receptor [2] = target: T1, Progesterone receptor; assay: (§3) Antagonist activity at progesterone receptor expressed in T47D cells assessed as inhibition of progesterone-induced alkaline phosphatase activity; format: functional, cell-based
How it was run: (§4)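 Human T47D breast carcinoma cells stimulated with 1 nM progesterone; compound inhibition of induced alkaline phosphatase activity. IC50 is 50% inhibition. Average of at least duplicate determinations.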

Progesterone receptor [3] = target: T1, Progesterone receptor; assay: Binding affinity to cytosolic PR in T47D cells by competition binding assay; format: cell-based
[4] = target: T2, Progesterone receptor (Homo sapiens) (UniProt P06401); assay: as §3; format: functional, cell-based; conditions: for inhibition: concentration not given here; how it was run: as §4
T2 sequence (whole entry): T1 sequence (P06401 whole entry)

[5] = target: T2, Progesterone receptor (Homo sapiens); assay: Agonist activity at progesterone receptor expressed in T47D cells relative to progesterone; format: functional, cell-based
How it was run: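 Human T47D breast carcinoma cells; agonist mode; read-out is alkaline phosphatase activity; values are the average of at least duplicate determinations.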

Rattus norvegicus [6] = assay: Effect on estrogen-induced synthesis of complement component C3 in sc dosed Sprague-Dawley rat uterus epithelial cells; format: functional, Epithelial cell
How it was run: (§5)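 Adult ovariectomized Sprague–Dawley rats (60-day-old, surgery at least 8 days before dosing), groups of six, acclimated at least 72 h. Compound given once daily for 2 days, by sc injection or oral gavage, in 10% ethanol/corn oil. Ethinyl estradiol given orally on day 2. Uteri taken about 24 h later. C3 mRNA measured by Northern blot, normalized to 28S rRNA. Log-transformed ratios; Huber M-estimator.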

Cynomolgus monkey = assay: Inhibition of ovulation-induced progesterone levels in po dosed cynamologous monkey; format: functional, Macaca fascicularis
How it was run: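 Cynomolgus monkeys dosed orally once daily from day 2 to 28 of the menstrual cycle; vehicle 2% Tween 80/0.5% methylcellulose. Serum progesterone sampled three times weekly until the next menses. Ovulation inferred from the progesterone pattern.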

Rattus norvegicus [7] = assay: Effect on estrogen-induced synthesis of complement component C3 in po dosed Sprague-Dawley rat uterus epithelial cells; format: functional; conditions: Epithelial cell; how it was run: as §5
Glucocorticoid receptor [8] = target: T3, Glucocorticoid receptor (Homo sapiens, UniProt P04150); assay: Antagonist activity at glucocorticoid receptor expressed in L929 cells by HRE-tk luciferase assay
T3 sequence (P04150 whole entry): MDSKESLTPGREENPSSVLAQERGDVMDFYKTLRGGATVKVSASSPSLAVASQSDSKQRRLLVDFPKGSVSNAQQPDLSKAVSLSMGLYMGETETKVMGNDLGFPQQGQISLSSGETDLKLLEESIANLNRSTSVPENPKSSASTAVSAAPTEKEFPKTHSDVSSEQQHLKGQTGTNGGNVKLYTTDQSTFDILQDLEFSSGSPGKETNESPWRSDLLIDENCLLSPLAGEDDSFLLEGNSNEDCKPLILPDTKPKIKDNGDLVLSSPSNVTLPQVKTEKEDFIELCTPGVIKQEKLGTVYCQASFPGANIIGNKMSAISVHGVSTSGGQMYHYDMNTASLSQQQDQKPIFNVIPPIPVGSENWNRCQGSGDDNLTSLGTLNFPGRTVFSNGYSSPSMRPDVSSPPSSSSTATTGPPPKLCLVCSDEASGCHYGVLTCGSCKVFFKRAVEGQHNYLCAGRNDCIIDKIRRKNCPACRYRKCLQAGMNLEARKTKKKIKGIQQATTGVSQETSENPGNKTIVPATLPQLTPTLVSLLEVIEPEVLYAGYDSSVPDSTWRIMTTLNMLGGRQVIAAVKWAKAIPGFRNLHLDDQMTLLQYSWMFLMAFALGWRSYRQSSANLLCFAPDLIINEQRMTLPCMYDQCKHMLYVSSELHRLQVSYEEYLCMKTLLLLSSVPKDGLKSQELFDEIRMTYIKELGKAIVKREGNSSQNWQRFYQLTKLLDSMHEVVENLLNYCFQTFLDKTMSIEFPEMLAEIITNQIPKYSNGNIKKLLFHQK

[9] = Clearance in rat at 1 mg/kg, iv; format: ADME, organism-based; design: dose 1 mg/kg, route intravenous; conditions: in vivo
How it was run: (§6)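 Female rats, single dose of 1 mg/kg given as IV bolus or orally. AUC0–∞, clearance, volume of distribution and terminal half-life taken from the IV arm. Oral exposure gives AUC0–∞; bioavailability from oral versus IV exposure.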

[10] = AUC (0 to infinity) in rat at 1 mg/kg, po; format: ADME, organism-based; design: time infinity, dose 1 mg/kg, route oral; conditions: plasma; how it was run: as §6
Androgen receptor [11] = target: T4, Androgen receptor (Homo sapiens, UniProt P10275); assay: Antagonist activity at androgen receptor expressed in mouse fibroblast L929 cells by HRE-tk luciferase assay
T4 sequence (P10275 whole entry): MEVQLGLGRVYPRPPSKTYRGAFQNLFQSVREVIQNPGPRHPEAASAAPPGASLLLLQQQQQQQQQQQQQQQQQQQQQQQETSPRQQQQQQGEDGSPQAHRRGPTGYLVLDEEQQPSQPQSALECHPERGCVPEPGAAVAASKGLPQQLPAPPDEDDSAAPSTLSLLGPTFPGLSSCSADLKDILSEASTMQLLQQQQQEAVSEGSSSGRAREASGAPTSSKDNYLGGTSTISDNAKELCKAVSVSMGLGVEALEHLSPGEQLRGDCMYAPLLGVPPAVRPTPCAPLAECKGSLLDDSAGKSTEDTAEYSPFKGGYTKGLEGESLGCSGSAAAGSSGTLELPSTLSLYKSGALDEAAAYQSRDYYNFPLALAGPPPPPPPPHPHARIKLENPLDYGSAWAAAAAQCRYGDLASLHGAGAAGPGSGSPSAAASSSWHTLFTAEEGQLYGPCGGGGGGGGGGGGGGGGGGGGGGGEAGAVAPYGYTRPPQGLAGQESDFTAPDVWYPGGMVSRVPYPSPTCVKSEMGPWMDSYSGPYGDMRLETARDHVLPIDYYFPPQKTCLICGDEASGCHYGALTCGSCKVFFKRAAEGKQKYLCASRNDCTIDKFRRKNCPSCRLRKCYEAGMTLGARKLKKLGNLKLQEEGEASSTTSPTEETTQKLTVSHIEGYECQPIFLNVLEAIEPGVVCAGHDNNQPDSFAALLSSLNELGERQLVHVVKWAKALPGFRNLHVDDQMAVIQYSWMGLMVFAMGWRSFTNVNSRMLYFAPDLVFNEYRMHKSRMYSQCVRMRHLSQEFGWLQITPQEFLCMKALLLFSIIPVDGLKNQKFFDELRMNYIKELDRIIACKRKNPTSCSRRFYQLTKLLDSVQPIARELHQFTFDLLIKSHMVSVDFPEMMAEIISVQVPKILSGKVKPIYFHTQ

Rattus norvegicus [12] = assay: Effect on uterine decidualization in po dosed ovariectomized Sprague-Dawley rat after 7 days; format: organism-based; conditions: 168 h
How it was run: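 Ovariectomized mature Sprague–Dawley rats (~60-day-old, 230 g), groups of 4–5, dosed once daily for 7 days by gavage. Half-log dose steps. One uterine horn decidually stimulated; the contralateral horn is the control. Horns weighed about 24 h after the last dose. D-horn/C-horn ratio log-transformed; Huber M-estimator; ANOVA and nonlinear dose–response fitting.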

Glucocorticoid receptor [13] = target: T3, Glucocorticoid receptor; assay: Agonist activity at glucocorticoid receptor expressed in L929 cells by HRE-tk luciferase assay
[14] = Volume of distribution in rat at 1 mg/kg, iv; format: ADME, organism-based; design: dose 1 mg/kg, route intravenous; conditions: in vivo; how it was run: as §6
[15] = AUC (0 to infinity) in rat at 1 mg/kg, iv; format: ADME, organism-based; design: time infinity, dose 1 mg/kg, route intravenous; conditions: plasma; how it was run: as §6
Androgen receptor [16] = target: T4, Androgen receptor; assay: Agonist activity at androgen receptor expressed in mouse fibroblast L929 cells by HRE-tk luciferase assay
[17] = Bioavailability in rat at 1 mg/kg, po; format: ADME, organism-based; conditions: in vivo; how it was run: as §6
[18] = Terminal half life in rat at 1 mg/kg, iv; format: ADME, organism-based; design: dose 1 mg/kg, route intravenous; conditions: in vivo; how it was run: as §6
[19] = target: T2, Progesterone receptor (Homo sapiens); assay: as §1; format: functional, cell-based; how it was run: as §2

| Compound | EC50 (Progesterone receptor [1]) [nM] | Activity [4] | Efficacy [5] [%] | further results |
| --- | --- | --- | --- | --- |
| CCC(CC)n1c(=O)[nH]c2ccc(-c3ccc(C#N)n3C)cc21 | > 3000 |  |  | IC50 (Progesterone receptor [2]): 11.7 nM |
| Cn1c(C#N)ccc1-c1ccc2[nH]c(=O)n(C3CCCC3)c2c1 | > 3000 |  |  | IC50 (Progesterone receptor [3]): 26.2 nM |
| N#Cc1cc(F)cc(-c2ccc3[nH]c(=S)n(C4CCC4)c3c2)c1 | 2.7 | inactive | 60 |  |
| Cn1c(C#N)ccc1-c1ccc2[nH]c(=O)n(C3CCC3)c2c1 | > 3000 |  |  |  |
| CC(=O)[C@H]1CC[C@H]2[C@@H]3CCC4=CC(=O)CC[C@]4(C)[C@H]3CC[C@]12C [PROGESTERONE] |  | inactive |  |  |
| CC(=O)O[C@]1(C(C)=O)CC[C@H]2[C@@H]3C[C@H](C)C4=CC(=O)CC[C@]4(C)[C@H]3CC[C@@]21C [MEDROXYPROGESTERONE ACETATE] |  | inactive |  | ED5 (Rattus norvegicus [6]): 0.03 mg/kg |
| Fc1ccc(-c2ccc3[nH]c(=S)n(C4CCCC4)c3c2)cc1F | 62.5 | inactive | 75 |  |
| CCC(CC)n1c(=S)[nH]c2ccc(-c3ccc(C#N)n3C)cc21 | 1 | inactive | 70 |  |
| Fc1ccc(-c2ccc3[nH]c(=S)n(C4CCCC4)c3c2)cc1Cl | 49.3 | inactive | 55 |  |
| Cn1c(C#N)ccc1-c1ccc2c(c1)C(C)(C)OC(=S)N2 [TANAPROGET] |  |  |  | ED100 (Cynomolgus monkey): 0.01 mg/kg |
| Cn1c(C#N)ccc1-c1ccc2[nH]c(=S)n(C3CCCC3)c2c1 | 0.1 | inactive | 75 | ED50 (Rattus norvegicus [7]): 0.003 mg/kg; IC50 (Progesterone receptor [3]): 0.4 nM; IC50 (Glucocorticoid receptor [8]): 99 nM; clearance [9]: 25 mL/min/kg; AUC(0-inf) [10]: 480 ng·h/mL; IC50 (Androgen receptor [11]): 1000 nM; ED50 (Rattus norvegicus [12]): 0.02 mg/kg; EC50 (Glucocorticoid receptor [13]): > 10000 nM; Vd [14]: 7.6 L/kg; AUC(0-inf) [15]: 680 ng·h/mL; EC50 (Androgen receptor [16]): > 10000 nM; bioavailability [17]: 71%; half-life [18]: 4.4 h; ED100 (Cynomolgus monkey): 0.03 mg/kg |
| CCC(CC)n1c(=S)[nH]c2ccc(-c3cc(F)cc(C#N)c3)cc21 | 270 |  | 70 | inhibition [4]: 50%; IC50 (Progesterone receptor [2]): 3.6 nM |
| Cn1c(C#N)ccc1-c1ccc2[nH]c(=S)n(C3CCC3)c2c1 | 0.5 | inactive | 70 |  |
| CCC(CC)n1c(=S)[nH]c2ccc(-c3ccc(F)c(Cl)c3)cc21 |  |  |  | Activity [19]: inactive; inhibition [4]: 60%; IC50 (Progesterone receptor [2]): 33.7 nM |
